Reference: ChEMBL document CHEMBL1151198, “A new antimalarial quassinoid from Simaba orinocensis” (J Nat Prod, 2004)
≈ marks a conversion by molar mass, not a printed value. Calls of active or inactive are those of the source. The calls are words filed in the database; no cut-off is given here.

Legend:
Leishmania donovani = experiment: Antileishmanial activity against Leishmania donovani promastigotes after 48 hrs by alamar blue assay; type: functional, organism-based
Plasmodium falciparum [1] = experiment: Antimalarial activity against chloroquine-resistant Plasmodium falciparum W2 by LDH assay; type: functional, organism-based
Vero = experiment: Cytotoxicity against african green monkey kidney Vero cells; type: cell-based; conditions: Chlorocebus sabaeus
[2] = Selectivity index, ratio of IC50 for african green monkey (Cercopithecus aethiops) Vero cells to IC50 for chloroquine-sensitive Plasmodium falciparum D6; type: toxicity, cell-based; conditions: read-out: Ratio IC50
[3] = Selectivity index, ratio of IC50 for african green monkey (Cercopithecus aethiops) Vero cells to IC50 for chloroquine-resistant Plasmodium falciparum W2; type: toxicity, cell-based; conditions: read-out: Ratio IC50
HeLa [4] = experiment: Inhibition of protein synthesis in human HeLa cells assessed as translation at 10 uM by [35S]methionine metabolic labeling study; type: functional; set-up: scale not given: the % may be the effect or the level left
HeLa [5] = experiment: Inhibition of protein synthesis in human HeLa cells at 10 uM by [35S]methionine metabolic labeling study; type: functional
[6] = Inhibition of protein biosynthesis in mouse Krebs cells assessed as renilla luciferase activity at 10 uM after 1 hr by translation assay relative to control; type: functional
Outline: (§1)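 In vitro Krebs cell translation system read by firefly and renilla luciferase. Compounds at 10 or 2 µM; anisomycin 10 µM as reference and 0.5% DMSO as vehicle control. Values are average luciferase activity relative to control.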

[7] = Inhibition of protein biosynthesis in mouse Krebs cells assessed as firefly luciferase activity at 10 uM after 1 hr by translation assay relative to control; type: functional; outline: as §1
HeLa [8] = experiment: Inhibition of translation in human HeLa cells at 10 uM by 35S-methionine metabolic labeling study; type: functional, cell-based
[9] = Specific index, ratio of IC50 for mouse RAW264.7 to IC50 for iNOS production in mouse RAW264.7
Outline: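 Index calculated as the MTT IC50 in RAW 264.7 cells divided by the iNOS IC50 in the same cells.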

RAW264.7 [10] = experiment: Cytotoxicity against mouse RAW264.7 cells after 2 days by MTT assay; type: cell-based; conditions: RAW264.7, 48 h
Outline: (§2)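 MTT viability assay, run on CHO-ICAM-1 cells and, separately, on RAW 264.7 cells. IC50 in µg/mL, mean ± SEM of three determinations.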

SK-MEL = experiment: Cytotoxicity against human SK-MEL cells after 48 hrs by neutral red staining; type: functional, cell-based
Outline: (§3)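 Human tumour lines: SK-MEL (malignant melanoma), KB (epidermal carcinoma), BT-549 (ductal carcinoma) and SK-OV-3 (ovary carcinoma). Compounds tested up to a maximum of 10 µg/mL, with doxorubicin as reference. IC50 given in µg/mL as mean ± SEM of three determinations.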

KB = experiment: Cytotoxicity against human KB cells after 48 hrs by neutral red staining; type: functional, cell-based; outline: as §3
[11] = Specific index, ratio of IC50 for human HL60 cells to MIC for LFA1/ICAM1; type: functional, HL-60
Outline: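 Index calculated as XTT-assay IC50 (µg/mL) divided by the MIC from the LFA-1/ICAM-1-mediated aggregation primary screen (µg/mL). XTT IC50 values are given as mean ± SEM of three determinations.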

HeLa [12] = experiment: Inhibition of translation in human HeLa cells at 2 uM by 35S-methionine metabolic labeling study; type: functional, cell-based
Plasmodium falciparum [13] = experiment: Antimalarial activity against chloroquine-sensitive Plasmodium falciparum D6 by LDH assay; type: functional, organism-based
[14] = target: Intercellular adhesion molecule (ICAM-1), Integrin alpha-L/beta-2 (Homo sapiens, UniProt P05107+P05362+P20701); experiment: Inhibition of LFA1/ICAM1-mediated adhesion of HL60 cells to CHO-ICAM1 cells; type: cell-based, HL-60
Sequence of Intercellular adhesion molecule (ICAM-1), Integrin alpha-L/beta-2 (P20701 whole entry): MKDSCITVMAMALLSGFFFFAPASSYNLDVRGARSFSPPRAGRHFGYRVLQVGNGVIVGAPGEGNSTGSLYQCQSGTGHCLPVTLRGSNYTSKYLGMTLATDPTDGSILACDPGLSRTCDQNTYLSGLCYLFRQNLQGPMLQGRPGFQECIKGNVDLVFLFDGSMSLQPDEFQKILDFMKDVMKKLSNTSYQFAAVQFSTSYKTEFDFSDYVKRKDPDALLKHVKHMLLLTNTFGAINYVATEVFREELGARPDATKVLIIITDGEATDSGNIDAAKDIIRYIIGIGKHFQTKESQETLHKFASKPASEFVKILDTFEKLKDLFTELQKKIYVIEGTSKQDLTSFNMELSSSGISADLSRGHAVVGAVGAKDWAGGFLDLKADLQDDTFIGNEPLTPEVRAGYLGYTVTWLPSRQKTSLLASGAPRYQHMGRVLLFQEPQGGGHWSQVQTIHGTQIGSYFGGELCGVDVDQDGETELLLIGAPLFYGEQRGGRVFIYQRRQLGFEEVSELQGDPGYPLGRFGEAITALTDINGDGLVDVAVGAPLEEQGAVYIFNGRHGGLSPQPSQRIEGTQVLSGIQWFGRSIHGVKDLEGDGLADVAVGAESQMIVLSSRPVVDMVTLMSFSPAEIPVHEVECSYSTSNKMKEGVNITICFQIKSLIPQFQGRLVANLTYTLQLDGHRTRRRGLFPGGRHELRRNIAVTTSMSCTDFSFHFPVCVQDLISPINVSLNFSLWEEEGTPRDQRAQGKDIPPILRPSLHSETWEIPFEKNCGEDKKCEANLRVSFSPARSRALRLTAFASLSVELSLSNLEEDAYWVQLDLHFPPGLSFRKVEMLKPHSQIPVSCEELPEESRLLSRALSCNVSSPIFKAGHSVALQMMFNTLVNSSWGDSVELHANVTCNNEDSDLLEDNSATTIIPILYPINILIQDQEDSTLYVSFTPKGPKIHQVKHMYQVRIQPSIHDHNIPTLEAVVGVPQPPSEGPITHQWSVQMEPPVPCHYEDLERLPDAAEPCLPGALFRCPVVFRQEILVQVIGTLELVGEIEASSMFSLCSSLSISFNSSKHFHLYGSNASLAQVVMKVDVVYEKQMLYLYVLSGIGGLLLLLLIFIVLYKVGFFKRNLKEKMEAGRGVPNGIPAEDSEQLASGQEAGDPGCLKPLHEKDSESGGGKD
Sequence of Intercellular adhesion molecule (ICAM-1), Integrin alpha-L/beta-2 (P05362 whole entry): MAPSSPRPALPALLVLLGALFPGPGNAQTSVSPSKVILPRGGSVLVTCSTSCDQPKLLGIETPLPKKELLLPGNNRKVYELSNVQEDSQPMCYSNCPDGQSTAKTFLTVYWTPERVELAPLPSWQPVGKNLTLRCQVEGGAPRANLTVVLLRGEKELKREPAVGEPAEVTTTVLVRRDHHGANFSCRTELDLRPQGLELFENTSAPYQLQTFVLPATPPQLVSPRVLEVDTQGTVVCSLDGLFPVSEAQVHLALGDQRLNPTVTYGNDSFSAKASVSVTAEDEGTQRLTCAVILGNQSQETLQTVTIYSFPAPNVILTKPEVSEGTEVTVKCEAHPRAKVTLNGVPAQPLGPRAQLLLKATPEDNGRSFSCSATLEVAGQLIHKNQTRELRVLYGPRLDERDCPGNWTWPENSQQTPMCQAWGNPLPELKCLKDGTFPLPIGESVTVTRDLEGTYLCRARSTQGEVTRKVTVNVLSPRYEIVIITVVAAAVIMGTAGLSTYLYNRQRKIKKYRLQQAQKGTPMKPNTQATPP
Sequence of Intercellular adhesion molecule (ICAM-1), Integrin alpha-L/beta-2 (P05107 whole entry): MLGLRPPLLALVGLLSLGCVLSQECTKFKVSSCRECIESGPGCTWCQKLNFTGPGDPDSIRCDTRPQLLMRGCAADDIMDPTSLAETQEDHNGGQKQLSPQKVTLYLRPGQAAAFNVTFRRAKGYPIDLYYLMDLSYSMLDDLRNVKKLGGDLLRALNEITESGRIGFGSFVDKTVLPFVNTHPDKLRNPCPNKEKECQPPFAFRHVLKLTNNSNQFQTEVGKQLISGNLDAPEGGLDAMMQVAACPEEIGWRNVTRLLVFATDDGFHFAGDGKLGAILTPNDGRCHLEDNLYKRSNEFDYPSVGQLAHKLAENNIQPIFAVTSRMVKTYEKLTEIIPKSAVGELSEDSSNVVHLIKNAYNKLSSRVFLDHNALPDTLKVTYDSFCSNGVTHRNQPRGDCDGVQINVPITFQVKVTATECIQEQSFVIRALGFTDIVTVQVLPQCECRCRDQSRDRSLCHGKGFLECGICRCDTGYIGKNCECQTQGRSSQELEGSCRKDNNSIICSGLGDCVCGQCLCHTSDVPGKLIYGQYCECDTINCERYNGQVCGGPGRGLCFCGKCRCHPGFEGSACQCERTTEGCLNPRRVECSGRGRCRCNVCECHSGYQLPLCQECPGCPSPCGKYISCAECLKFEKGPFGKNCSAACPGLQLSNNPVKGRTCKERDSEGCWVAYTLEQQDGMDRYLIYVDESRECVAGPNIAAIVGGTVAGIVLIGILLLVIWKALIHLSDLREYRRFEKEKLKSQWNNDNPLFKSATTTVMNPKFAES
Outline: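 Secondary LFA-1/ICAM-1-mediated adhesion assay using HL-60 cells and CHO-ICAM-1 cells, with cytochalasin B as standard. IC50 in µg/mL, mean ± SEM of three determinations.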

HeLa [15] = experiment: Inhibition of protein synthesis in human HeLa cells at 2 uM by [35S]methionine metabolic labeling study; type: functional
HeLa [16] = experiment: Inhibition of protein synthesis in human HeLa cells assessed as translation at 2 uM by [35S]methionine metabolic labeling study; type: functional; set-up: scale not given: the % may be the effect or the level left
[17] = Inhibition of protein biosynthesis in mouse Krebs cells assessed as renilla luciferase activity at 2 uM after 1 hr by translation assay relative to control; type: functional; outline: as §1
[18] = target: Intercellular adhesion molecule (ICAM-1), Integrin alpha-L/beta-2 (Homo sapiens) (UniProt P20701+P05362+P05107); experiment: Inhibition of LFA1/ICAM1-mediated HL60 cell aggregation; type: cell-based; conditions: HL-60
Outline: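 Primary screen for LFA-1/ICAM-1-mediated cell aggregation run together with an XTT cell-proliferation read-out. Aggregation potency is reported as a minimum inhibitory concentration in µg/mL.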

HL-60 = experiment: Cytotoxicity against human HL60 cells by XTT assay; type: cell-based
Outline: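 XTT proliferation read-out combined with the primary assay for inhibitors of LFA-1/ICAM-1-mediated cell aggregation. IC50 in µg/mL, mean ± SEM of three determinations.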

[19] = Inhibition of protein biosynthesis in mouse Krebs cells assessed as firefly luciferase activity at 2 uM after 1 hr by translation assay relative to control; type: functional; outline: as §1
CHO = experiment: Cytotoxicity against CHO cells transfected with ICAM1 by MTT assay; type: cell-based; conditions: Cricetulus griseus; outline: as §2
BT-549 = experiment: Cytotoxicity against human BT549 cells after 48 hrs by neutral red staining; type: functional, cell-based; conditions: BT-549, 48 h; outline: as §3
SK-OV-3 = experiment: Cytotoxicity against human SKOV3 cells after 48 hrs by neutral red staining; type: functional, cell-based; conditions: SK-OV-3, 48 h; outline: as §3
RAW264.7 [20] = experiment: Inhibition of iNOS production in LPS-activated mouse RAW264.7 cells after 20 hrs; type: functional, cell-based; conditions: RAW264.7, 20 h
Outline: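 iNOS assay in RAW 264.7 cells, with L-NMMA, APDC and dexamethasone as reference inhibitors. IC50 in µg/mL, mean ± SEM of three determinations.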

Compound	IC50 (Leishmania donovani)	IC90 (Leishmania donovani)	IC50 (Plasmodium falciparum [1])	IC50 (Vero)	selectivity ratio [2]	selectivity ratio [3]	Activity [6]	Activity [7]	Activity (HeLa [8])	Ratio [9]	IC50 (RAW264.7 [10])	IC50 (SK-MEL)	IC50 (KB)	Ratio [11]	Activity (HeLa [12])	IC50 (Plasmodium falciparum [13])	inhibition at 2 µM (HeLa [15])	Activity (HeLa [16])	Activity [17]	Activity [19]	also measured
C[C@@H]1[C@H](O)[C@@H](C)/C=C/C=C/C=C/C=C/C=C/C=C/C=C/[C@H](O[C@@H]2O[C@H](C)[C@@H](O)[C@H](N)[C@@H]2O)C[C@@H]2O[C@](O)(C[C@@H](O)C[C@@H](O)[C@H](O)CC[C@@H](O)C[C@@H](O)CC(=O)O[C@H]1C)C[C@H](O)[C@H]2C(=O)O [AMPHOTERICIN B]	1.1 µg/mL (≈ 1.19 µM)	2.1 µg/mL (≈ 2.27 µM)	–	–	–	–	–	–	–	–	–	–	–	–	–	–	–	–	–	–	–
C[C@@H]1CC[C@H]2[C@@H](C)C(=O)O[C@@H]3O[C@@]4(C)CC[C@@H]1[C@]32OO4 [ARTEMISININ]	36 µg/mL (≈ 128 µM)	> 50 µg/mL	0.0085 µg/mL (≈ 0.0301 µM)	> 10 µg/mL	> 699	> 1180	–	–	–	–	–	–	–	–	–	–	–	–	–	–	–
COc1ccc(C[C@H]2NC[C@H](O)[C@H]2OC(C)=O)cc1 [ANISOMYCIN]	–	–	–	–	–	–	<0.01	<0.01	Active	–	–	–	–	–	–	–	–	–	–	–	Activity (HeLa [4]): 0%; inhibition at 10 µM (HeLa [5]): 98.5%
CC[C@@H](C)C(=O)O[C@H]1C(=O)O[C@@H]2C[C@H]3C(C)=CC(=O)[C@@H](O)[C@]3(C)[C@H]3[C@@H](OC(C)=O)[C@H](OC(C)=O)[C@]4(C)OC[C@]32[C@@H]14	> 50 µg/mL	> 50 µg/mL	1.7 µg/mL (≈ 3.02 µM)	> 23.8 µg/mL	> 7.4	> 14	0.52	0.42	inactive	1	24 µg/mL (≈ 42.7 µM)	> 10 µg/mL	> 10 µg/mL	1.9	inactive	3.2 µg/mL (≈ 5.69 µM)	0%	100%	0.87	1.34	IC50 [14]: > 44.4 µM; MIC [18]: 20.8 µg/mL (≈ 37 µM); IC50 (HL-60): 40 µg/mL (≈ 71.1 µM); IC50 (CHO): 39 µg/mL (≈ 69.3 µM); IC50 (BT-549): > 10 µg/mL; IC50 (SK-OV-3): > 10 µg/mL; IC50 (RAW264.7 [20]): 23 µg/mL (≈ 40.9 µM)
CC[C@@H](C)C(=O)O[C@H]1C(=O)O[C@@H]2C[C@H]3C(C)=C[C@H](OC(C)=O)[C@@H](OC(C)=O)[C@]3(C)[C@H]3[C@@H](O)[C@@H](OC(C)=O)[C@]4(C)OC[C@]32[C@@H]14	> 50 µg/mL	> 50 µg/mL	> 4.76 µg/mL	10 µg/mL (≈ 16.5 µM)	–	–	1.03	1.02	inactive	–	–	–	–	–	inactive	> 4.76 µg/mL	0%	100%	1.14	0.87	–
CC[C@@H](C)C(=O)O[C@H]1C(=O)O[C@@H]2C[C@H]3C(C)=C[C@H](O)[C@@H](O)[C@]3(C)[C@H]3[C@@H](O)[C@@H](O)[C@]4(C)OC[C@]32[C@@H]14	25 µg/mL (≈ 52 µM)	> 50 µg/mL	0.00853 µg/mL (≈ 0.0178 µM)	10 µg/mL (≈ 20.8 µM)	3060	1180	0.09	0.05	Active	0.6	4.2 µg/mL (≈ 8.74 µM)	1.9 µg/mL (≈ 3.95 µM)	1.9 µg/mL (≈ 3.95 µM)	2.7	–	0.00327 µg/mL (≈ 0.0068 µM)	96.5%	3.5%	0.57	0.35	IC50 [14]: > 52 µM; MIC [18]: 0.26 µg/mL (≈ 0.541 µM); IC50 (HL-60): 0.7 µg/mL (≈ 1.46 µM); IC50 (CHO): 2.5 µg/mL (≈ 5.2 µM); IC50 (BT-549): 1.7 µg/mL (≈ 3.54 µM); IC50 (SK-OV-3): 0.8 µg/mL (≈ 1.66 µM); IC50 (RAW264.7 [20]): 6.5 µg/mL (≈ 13.5 µM)
